Assay results as given in publication PMC9989826 (Cell Reports, 2023).

Key:
[1] = system: CCl4-intoxicated Nep−/− mice; test: Captopril or losartan co-treatment of CCl4-intoxicated Nep−/− mice; format: in vivo, mouse; conditions: losartan 5 mg/kg/day or captopril 4 mg/kg/day for four weeks, vs non-treated fibrotic Nep−/− mice, n = 6
Procedure, shortened: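 Nep−/− mice (C57BL/6J background, male and female, 10–12 weeks) exposed to CCl4 at 1L/min three times weekly for four weeks, with phenobarbital 3.0 mg/kg/day in drinking water. Losartan or captopril co-treatment ran through the same four weeks. Sirius red-stained sections scored by morphometry; portal pressure recorded in mm Hg; hepatic Col1a1 mRNA by qPCR. Mean ± SEM.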

[2] = system: fibrotic WT (C57BL6/J) mice; test: Entresto study: oral treatment of fibrotic WT mice; format: in vivo, mouse; conditions: oral 100 mg/kg for 14 days; fibrotic mice vs control
Procedure, shortened: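 Male and female WT mice, 10–12 weeks, made fibrotic over 7 weeks by i.p. CCl4 plus either ethanol in drinking water or Western diet. Entresto tablet (49mg/51mg) crushed and resuspended in 0.9% NaCl; valsartan and sacubitril prepared the same way. Dosed orally for 14 days until sacrifice. Portal pressure measured at the end; hepatic Col1a1 mRNA also assessed. Mean ± SEM.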

primary Nep−/− HSCs = test: Determination of cellular cAMP; format: cell-based, mouse; conditions: serum starved, full-length NPY 1 nM or mix of C-terminal fragments 30 μM, 30 min (methods), 24 h (Figure 4F), n = 3–4
Procedure, shortened: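 HSCs isolated from WT and Nep−/− mice were cultured at least one week (fully activated) in DMEM/20% FBS with penicillin-streptomycin, in Zn- and EDTA-free buffers. […] Competitive cAMP ELISA, normalised to total protein; mean ± SEM.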

[3] = system: primary HSCs from Nep−/− mice; test: Immunofluorescence and confocal microscopy of collagen I and αSMA; format: cell-based, mouse; conditions: full-length NPY, 24 h
Procedure, shortened: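 Primary Nep−/− HSCs, activated by at least one week of culture, were serum-starved 12 h. […] Cells were fixed in 4% paraformaldehyde and permeabilized with 1% Triton X-100, each 10 min at 37°C, then blocked 1 h in 1% BSA. Anti-collagen I (1:50) and anti-α-SMA (1:200) ran overnight at 4°C, secondaries (1:3000) 2 h, with DAPI counterstain. Confocal fluorescence was quantified from three independent experiments.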

[4] = system: primary mouse HSC (WT and Nep−/−); test: Western blot of ROCK, p-moesin and p-ERK in primary HSCs; format: cell-based; conditions: NPY 1 nM, 24 h, compared with WT cells
Procedure, shortened: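 Primary HSCs from WT and Nep−/− mice were cultured at least one week until fully activated. They were seeded at 300,000 cells/well in DMEM with 20% FBS, and buffers were free of Zn and EDTA. […] Protein was read by western blot with GAPDH as loading control.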

[5] = system: primary mouse HSC (WT and Nep−/−); test: mRNA expression; format: cell-based; conditions: NPY 1 nM, 24 h
[6] = system: primary mouse HSC (WT and Nep−/−); test: Collagen gel contraction assay; format: cell-based; conditions: primary mouse HSCs on collagen gels, NPY 0–100 nM, 0–48 h; Nep−/− vs WT
Procedure, shortened: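 Primary HSCs were isolated from WT and Nep−/− mice and cultured at least one week until fully activated. 1 × 10^4 cells were embedded in 1 mg/mL collagen gels, in triplicate per group. […] Gel area was tracked from images taken at fixed camera distance over time, as % of initial surface; mean ± SEM, n = 3–6.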

WT mice = test: Intraperitoneal injection of NPYFL or its C-terminal fragments in WT mice; format: in vivo, mouse; conditions: i.p., 72 hours, n = 6/group

For `C[C@H](CS)C(=O)N1CCC[C@H]1C(=O)O` [captopril], the “hepatic Col1a1 mRNA expression” value [1] was “significantly reduced” and the portal pressure [1] was “significantly reduced”.

With `CCCCc1nc(Cl)c(CO)n1Cc1ccc(-c2ccccc2-c2nn[nH]n2)cc1` [losartan] the “hepatic Col1a1 mRNA expression” value [1] was “significantly reduced” and the portal pressure [1] was “significantly reduced”.

`CCOC(=O)[C@H](C)C[C@@H](Cc1ccc(-c2ccccc2)cc1)NC(=O)CCC(=O)O` [sacubitril] was tested, and the “portal pressure, single components of Entresto” value [2] was “Neither valsartan nor sacubitril were able to significantly reduce portal pressure”.

`CCCCC(=O)N(Cc1ccc(-c2ccccc2-c2nnn[nH]2)cc1)[C@H](C(=O)O)C(C)C` [valsartan] was tested, and the “portal pressure, single components of Entresto” value [2] was “Neither valsartan nor sacubitril were able to significantly reduce portal pressure”.

In the case of Neuropeptide Y [NPY], the “cAMP measurements (pmol cAMP per mg of total protein)” value (primary Nep−/− HSCs) is reported as “reduction”, the “αSMA expression (immunofluorescence)” value [3] is reported as “increased” and the “ROCK protein and p-moesin expression (western blot)” value [4] is reported as “increased further”. For the same compound, the “Col1a1 mRNA level” value ([5]; Nep−/− HSCs) was “decreased”, the “Tgfβ1 mRNA level” value ([5]; Nep−/− HSCs) was “decreased” and the “Acta2 mRNA expression” value ([5]; Nep−/− HSCs, compared with WT control) was “induced”. The “Col1a1 mRNA level” value ([5]; WT HSCs) was “increased”, the “Tgfβ1 mRNA level” value ([5]; WT HSCs) was “increased” and the “HSC contraction (decrease of gel surface)” value [6] was “induced more HSC contraction”. The “hepatic Acta2 mRNA expression” value (WT mice) was “significantly induced”, the “hepatic mRNA expression of the main fibrotic markers, Col1a1 and Tgfβ1” value (WT mice) was “induced” and the portal pressure (WT mice) was “increase”.
